hERG protect = hERG rescue from dofetilide block, primary screen, cell-based, CHO-hERG, FluxOR thallium flux, dofetilide IC70 | Voltage-gated inwardly rectifying potassium channel KCNH2 (Homo sapiens), Q12809 | dofetilide IC70 present | activation (rescue from dofetilide block), less the hit threshold, % at 10 µM | 310,000 compounds, 0.51% hits | AID 1511, 2009;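 active means activation above the mean of controls blocked by dofetilide plus 5 SD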;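 further: thallium influx through hERG after potassium depolarization seen as dye fluorescence rise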
KCNK3 inh = human KCNK3 channel inhibitors, primary screen, CHO cells, FluxOR thallium flux, B-score | Potassium channel subfamily K member 3 (Homo sapiens), O14649 | FluxOR fluorescence; stronger effect = lower value | B-score at 10 µM | 340,000 compounds, 0.84% hits;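 active means B-score under library mean minus 4 SD, starting fluorescence ratio at most library mean plus 5 SD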;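 further: more negative B-score means stronger inhibition of thallium flux through KCNK3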
Kir21 block = inhibitors of mouse Kir2.1 inward-rectifier potassium channel | HEK293-Kir2.1, FluxOR thallium flux fluorescence; stronger effect = lower value | AID 1672, 2009 | 310,000 compounds, 0.85% hits | B-score at 10 µM | Inward rectifier potassium channel 2 (Mus musculus), P35561;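 active means fluorescence ratio B-score at or below minus 3 SD of library scores, with starting-brightness B-score within 2 SD, cut at about -4.2 in these data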;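 further: channel flux triggered by added potassium and thallium sulfate stimulus; B-score of peak minus minimum fluorescence over baseline after thallium stimulus; more negative B-score means stronger Kir2.1 block with less thallium influx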
KCNK9 inh-1 = KCNK9 potassium channel inhibitors, primary screen, HEK293 cells, thallium flux. FluxOR thallium flux fluorescence; stronger effect = lower value. B-score at 10 µM. 310,000 compounds, 1.2% hits. AID 488922, 2010;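 active means ratio B-score over 3 SD below the library mean, with starting fluorescence within 5 SD of its mean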;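 further: negative B-score means less thallium flux so channel inhibition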
Target sequence (Q9NPC2 whole entry, looked up): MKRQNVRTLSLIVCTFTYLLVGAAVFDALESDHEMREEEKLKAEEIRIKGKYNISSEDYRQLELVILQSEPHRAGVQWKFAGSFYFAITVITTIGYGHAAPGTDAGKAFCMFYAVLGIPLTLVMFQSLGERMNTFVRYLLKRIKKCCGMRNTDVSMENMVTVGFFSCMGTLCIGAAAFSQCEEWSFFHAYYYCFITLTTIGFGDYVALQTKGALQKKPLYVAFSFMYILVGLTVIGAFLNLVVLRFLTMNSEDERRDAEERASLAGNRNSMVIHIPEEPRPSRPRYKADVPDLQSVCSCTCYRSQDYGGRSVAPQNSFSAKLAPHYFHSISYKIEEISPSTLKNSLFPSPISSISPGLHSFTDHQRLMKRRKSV
KCNQ1 block = inhibitors of human KCNQ1 channel, primary screen, cell-based, thallium flux, high-throughput; Potassium voltage-gated channel subfamily KQT member 1 (Homo sapiens), P51787; CHO-K1 KCNQ1, FluxOR thallium flux fluorescence; stronger effect = higher value; B-score at 10 µM; 310,000 compounds, 1.3% hits; AID 2642, 2010;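 active means compounds whose thallium flux B-score, printed positive for inhibition, exceeds three library SD while starting fluorescence stays within three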;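 further: channel opened by potassium depolarization with thallium stimulus after 20 min compound exposure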
KCNQ1 pot = potentiators or activators of KCNQ1 channel, primary screen, cell-based, thallium flux, high-throughput. Potassium voltage-gated channel subfamily KQT member 1 (Homo sapiens), P51787. B-score at 10 µM. AID 2648, 2010. CHO-K1 KCNQ1, thallium flux FluxOR fluorescence; stronger effect = higher value. 310,000 compounds, 0.35% hits;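 active means fluorescence ratio B-score, a plate-corrected score, at least three library SD, with initial intensity B-score within 5 SD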
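System: CHO-K1 cells stably expressing KCNQ1 / Medium: assay buffer for compound exposure, DMSO matched across wells / Reagent: thallium- and potassium-containing depolarizing buffer / Compound: one concentration, matched DMSO / Incubation: 20 min compound pretreatment at room temperature / Measured by: kinetic FluxOR fluorescence, 10 s baseline plus 110 s post-stimulus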
hERG ctr = hERG channel inhibition, counter-screen for Kir2.1 inhibitor project, cell-based, thallium flux | shares compounds with Kir21 block | hERG-expressing cells | inhibition, % at 10 µM | 320 compounds, 20% hits | AID 2236, 2010;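 further: host cells are CHO cells stably expressing hERG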
KCNK9 inh-2 = KCNK9 channel inhibition, selectivity assay for Kir2.1 inhibitor project, cell-based | shares compounds with Kir21 block | KCNK9-expressing cells, ion flux inhibition | inhibition, % at 10 µM | 320 compounds, 5% hits | AID 2329, 2010
Kir21 ephys inh = mouse Kir2.1 channel blockers, Kir2.1 inhibitor project, cell-based, secondary, automated electrophysiology. inhibition, % at 25 µM. shares compounds with Kir21 block. 320 compounds, 71% hits. AID 463252, 2010. Kir2.1 cells, automated patch-clamp current inhibition
KCNK9 inh conf = KCNK9 potassium channel inhibitors, confirmation, HEK293 cells, thallium flux, duplicate | shares compounds with KCNK9 inh-1 | FluxOR thallium flux fluorescence | inhibition, % at 10 µM | 4,900 compounds, 43% hits;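 active means thallium signal inhibited by more than 5 SD of the compound-free buffer control wells, on both duplicate plates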
Kir21 sel = mouse Kir2.1 channel inhibition, confirmation, selectivity assay for KCNK9 modulator project, cell-based, HEK293, thallium flux; shares compounds with KCNK9 inh-1; Kir2.1 cells, FluxOR thallium flux fluorescence; inhibition, % at 10 µM; 4,900 compounds, 4% hits;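 active means thallium signal drop more than 5 SD beyond the mean of the no-compound control wells, seen in both duplicate plates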;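 further: signal is fluorescence rise after thallium addition divided by baseline fluorescence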
KCNK9 uninduced = thallium flux in non-induced HEK293 cells, confirmation, counter-screen for KCNK9 inhibitor project, cell-based, second counter screen, non-induced KCNK9-HEK293 | FluxOR thallium flux | inhibition, % at 10 µM | 4,900 compounds, 40% hits | AID 492997, 2010 | shares compounds with KCNK9 inh-1;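 active means thallium signal drop beyond 5 SD of the untreated control mean, on both duplicate plates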
A number is an active result; n = inactive; x = no result given. A selection: hits, their analogues and other compounds. The true share with any hit is near 3.7%. Unless noted, how the calls were made is not given here.

SMILES	hERG protect	KCNK3 inh	Kir21 block	KCNK9 inh-1	KCNQ1 block	KCNQ1 pot	others
CN(C)CCOC(=O)c1cn(Cc2ccccc2)c2ccccc12	n	n	-7	n	n	n	hERG ctr=53%;KCNK9 inh-2=n;Kir21 ephys inh=33%
Cc1ccc(C[n+]2c(-c3ccc(C)cc3)cc(-c3ccc(C)cc3)cc2-c2ccc(C)cc2)cc1	n	-8.7	-14	-13	n	34	KCNK9 inh conf=61%;Kir21 sel=81%;KCNK9 uninduced=38%
O=C1/C(=C/c2cc3c(cc2Cl)OCO3)N2CCC1CC2	n	x	n	n	n	n
CCCCn1c(=O)c(C(=O)NCc2ccc(Cl)cc2)c(O)c2ccccc21	n	n	n	n	n	n
COc1cccc(-n2c(-c3ccoc3)nc3ccccc3c2=O)c1	n	n	n	-18	n	n	KCNK9 inh conf=n;Kir21 sel=n;KCNK9 uninduced=n
COc1cccc(-c2sc3ccccc3c2-c2ccc(OCCN3CCOCC3)cc2)c1	x	n	x	x	x	x
COc1ccc(OC)c(NP(=O)(Oc2ccc(Cl)cc2)Oc2ccc(Cl)cc2)c1	n	n	n	-11	n	n	KCNK9 inh conf=76%;Kir21 sel=n;KCNK9 uninduced=44%
CCOc1ccccc1CN1C2CCC1CC(c1ccc(C)cc1)C2 (stereo unspecified)	n	n	n	n	12	n
Cc1ccc(OCC(=O)N2CCCC(N3CCN(c4ccc(F)cc4)CC3)C2)cc1 (stereo unspecified)	n	n	n	n	n	n
O=C(c1cccc(Cl)c1)C1CCCN(Cc2ccon2)C1 (stereo unspecified)	n	n	n	n	n	n
Nc1ccc(CCN2CCN(c3cccc(C(F)(F)F)c3)CC2)cc1	n	n	n	n	n	n	KCNK9 inh conf=n;Kir21 sel=n;KCNK9 uninduced=n
Fc1ccc(C(OCCN2CCCC2)c2ccc(Br)cc2)cc1 (stereo unspecified)	n	n	-8.4	n	n	n	hERG ctr=70%;KCNK9 inh-2=n;Kir21 ephys inh=n
COC(=O)C1=C(c2ccc(F)cc2OCc2ccccc2)C[C@@H]2CC[C@H]1N2C(=O)NCc1ccccc1OC	x	n	x	x	x	x
Cc1cccc(CCNCc2cc3cccc(C)c3[nH]c2=O)c1	n	n	-6.9	n	n	n	hERG ctr=n;KCNK9 inh-2=n;Kir21 ephys inh=33%
CCOc1ccc(Cl)cc1CNCCc1ccccc1F	n	n	-8.9	n	n	n	hERG ctr=n;KCNK9 inh-2=n;Kir21 ephys inh=52%
Fc1ccc(C(OCCN2CCCC2)c2ccc(F)cc2)cc1	n	n	n	n	n	n
O=c1c2ccccc2nc(-c2ccccc2)n1-c1ccc(O)cc1	n	n	n	n	n	n
COC(=O)C(O)(c1ccc(NC(=S)NC(=O)c2ccccc2)cc1)C(F)(F)F (stereo unspecified)	n	n	n	-9.7	n	n	KCNK9 inh conf=46%;Kir21 sel=n;KCNK9 uninduced=26%
CC#CP(=O)(OCC)C(O)(c1ccccc1)C(F)(F)F (stereo unspecified)	n	n	n	n	n	n
O=C1NC(=O)C(=Cc2ccc(-c3cc(Cl)ccc3[N+](=O)[O-])o2)C(=O)N1	24	n	n	n	n	n
CCc1ccc(CN2CCN(Cc3ccc(SC)cc3)CC2)cc1	n	n	-7.2	n	n	n	hERG ctr=60%;KCNK9 inh-2=n;Kir21 ephys inh=15%;KCNK9 inh conf=n;Kir21 sel=60%;KCNK9 uninduced=n
O=[N+]([O-])c1cc(F)c(N2CCCC2)cc1Br	n	n	n	n	6	n
O=c1c2ccccc2nc(-c2ccccc2Cl)n1-c1ccc(O)cc1	n	n	n	n	n	n
O=Cc1c(C(=O)O)n(Cc2ccc(Cl)cc2)c2ccccc12	n	n	n	n	n	n
CCCCCSc1cc(OC)c(CCN(C)C)cc1OC	n	n	-6.3	n	n	n	hERG ctr=57%;KCNK9 inh-2=n;Kir21 ephys inh=56%
SMILES	hERG protect	KCNK3 inh	Kir21 block	KCNK9 inh-1	KCNQ1 block	KCNQ1 pot	others
CCc1ccc(CNCCc2c[nH]c3ccccc23)cc1	n	n	-15	n	n	n	hERG ctr=53%;KCNK9 inh-2=n;Kir21 ephys inh=60%
COc1ccc(OC)c(NP(=O)(Oc2ccccc2)Oc2ccccc2)c1	n	n	n	n	n	n
CC(=O)Nc1ccccc1C(=O)OCC(=O)c1ccc2ccccc2c1	n	n	n	n	n	n	KCNK9 inh conf=n;Kir21 sel=n;KCNK9 uninduced=n
Cc1c(C=C2C(=O)N(C)C(=S)N(C)C2=O)c2ccccc2n1CC(=O)NCC1CCCO1 (stereo unspecified)	n	n	n	n	n	n
O=C1CN=C(c2cc([N+](=O)[O-])ccc2Cl)c2cc([N+](=O)[O-])ccc2N1	n	n	n	n	n	n
COc1cc(C)c(CN2CCN(c3ccccc3)CC2)cc1C	n	n	n	n	n	n	KCNK9 inh conf=n;Kir21 sel=n;KCNK9 uninduced=n
O=c1[nH]c(=O)n(-c2ccccc2F)c(O)c1/C=C1\C=Nc2ccccc21	n	n	n	n	n	n
CN1/C(=C\C=C2C(=O)NC(=S)NC2=O)C(C)(C)c2ccccc21	n	n	n	n	n	n
Cc1ccc(CN2CCN(Cc3ccccc3F)CC2)cc1	n	n	-11	n	n	n	hERG ctr=n;KCNK9 inh-2=n;Kir21 ephys inh=58%
N#Cc1ccccc1Cn1cc(C(=O)c2cccs2)c2ccccc21	n	n	n	-8.1	n	n	KCNK9 inh conf=n;Kir21 sel=n;KCNK9 uninduced=34%
Cc1ccc2c(c1)C1CN(C)CCC1N2C(=O)/C(C#N)=C/c1ccc2c(c1)OCO2 (stereo unspecified)	n	n	n	n	n	n

Compound activity deposited in PubChem by Johns Hopkins Ion Channel Center.
